Rows were chosen to be rich in hits. Some 2.4% of all compounds tested hit in one or more screens of this group.
JMJD2C inh – inhibitors of GASC-1 histone demethylase, primary screen, biochemical, fluorescence, DELFIA europium; Lysine-specific demethylase 4C (Homo sapiens), Q9H3R0; GST-JMJD2C(1-420) H3K9me3 demethylation; inhibition, % at 2.35 µM; 330,000 tested, 0.069% active;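 active = more than half of a compound's replicate wells show inhibition beyond 50%, single wells judged on their own value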;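 also: signal counts dimethyl H3K9 product captured on neutravidin plate; 0% = median of DMSO wells and 100% = 0.3 times that DMSO median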
Target sequence (Q9H3R0 1-420 limits assumed): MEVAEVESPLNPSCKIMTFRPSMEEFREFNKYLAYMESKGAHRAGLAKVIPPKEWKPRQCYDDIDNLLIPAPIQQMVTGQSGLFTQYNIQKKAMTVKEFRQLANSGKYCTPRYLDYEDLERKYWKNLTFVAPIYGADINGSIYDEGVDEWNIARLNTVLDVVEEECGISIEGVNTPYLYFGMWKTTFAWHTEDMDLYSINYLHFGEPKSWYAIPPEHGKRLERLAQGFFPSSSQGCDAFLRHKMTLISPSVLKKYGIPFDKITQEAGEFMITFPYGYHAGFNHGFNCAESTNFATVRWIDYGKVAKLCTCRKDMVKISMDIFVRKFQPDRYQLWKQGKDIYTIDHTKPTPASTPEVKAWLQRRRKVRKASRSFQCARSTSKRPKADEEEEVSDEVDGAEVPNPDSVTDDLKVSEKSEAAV
H9c2 protect – cardioprotection against H2O2-induced cell death, primary screen, uHTS, H9c2 cells, ATPLite luminescence; AID 588492, 2011; protection from H2O2 cell death, % at 20 µM; H9c2 cardiomyocytes, H2O2 injury protection, 2 h; 360,000 tested, 0.63% active;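 active = compounds giving at least 50% protection of heart cells from peroxide-induced death in the single-dose screen, raw or plate-pattern-corrected value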;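 also: 0% = DMSO wells with peroxide and 100% = DMSO wells without peroxide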
PP5 inh – PP5 phosphatase inhibitors, primary screen, biochemical, fluorescence. purified PP5c, OMFP substrate fluorescence. 320,000 tested, 0.18% active. inhibition, % at 6.7 µM. Serine/threonine-protein phosphatase 5 (Homo sapiens), P53041. AID 1987, 2009;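 active = inhibition above the campaign's mean inhibition across all tested compounds plus 3 SD, cut at about 9.5% in these data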;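 also: 0% = DMSO only and 100% = 100 µM cantharidin control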
CTSL1 counter – Fasciola hepatica cathepsin L1 inhibitors, primary screen, counter-screen for PFM18AAP inhibitor project, biochemical, QFRET, fluorogenic peptide substrate | inhibition, % at 5.96 µM | AID 1906, 2009 | recombinant F. hepatica cathepsin L1, Z-Leu-Arg-MCA fluorescence | 300,000 tested, 0.49% active;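 active = inhibition above the mean of all tested compounds plus 3 SD, set per screening campaign, cut at about 17% in these data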;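 also: 0% = plate median of test compound wells and 100% = 1 µM Z-Phe-Ala-diazomethylketone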
pCIP destab – p/CIP-EGFP fusion destabilizers, primary screen, fluorescence, F442A cells; Q05BA5; 16 h; decrease of EGFP signal, % at 10 µM; 290,000 tested, 0.01% active; AID 1984, 2009;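 active = EGFP signal decrease of at least 30% at 10 µM or well 3 SD below plate mean, unless failing retest; inactive = the rest, including hits failing retest or dose response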
T cruzi repl – inhibitors of intracellular T. cruzi growth, primary screen, luminescence, NIH3T3 host cells. T. cruzi beta-gal in NIH3T3, 90 h. inhibition, % (no concentration beside the values). 300,000 tested, 1.4% active;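 active = mean inhibition across valid replicates above about 55%, limit read from the data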;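 also: signal also drops with host cell toxicity which is not excluded here; 0% = plate median of DMSO wells and 100% = zero luminescence signal; higher percent means less beta-gal luminescence so fewer parasites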
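Test system: β-gal T. cruzi (Tulahuen C4) inside NIH/3T3 cells / Quantity: 5,000 cells/well / Measured by: luminescence from GalScreen with 0.05% NP40, read after 60 min / Medium: DMEM plus 2% FBS / Measure: parasite load inhibition, % / Reagent: Tulahuen C4 trypomastigotes, 5000/well / Schedule: co-culture of at least 90 h after 3 h attachment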
PP5 conf – PP5 phosphatase inhibitors, confirmation, biochemical, fluorescence, human; shares compounds with PP5 inh; Purified PP5, fluorogenic phosphatase substrate; AID 2331, 2010; 460 tested, 22% active; inhibition, % at 6.7 µM; in the data active = inhibition above about 9.5%
PP1 counter 3x – PP1 phosphatase inhibitors, counter-screen for PP5 inhibitor project, biochemical, fluorescence, triplicate; shares compounds with PP5 inh; PP1 enzyme, fluorescent phosphatase substrate; inhibition, % at 6.7 µM; 460 tested, 4% active; in the data active = inhibition above about 16%
Numbers without * were called inactive; i = inactive; x = no result shown.

SMILES	JMJD2C inh	H9c2 protect	PP5 inh	CTSL1 counter	pCIP destab	T cruzi repl	PP5 conf	PP1 counter 3x
NC(=O)c1cccn1-c1ncc(C(F)(F)F)cc1Cl	1	-8	-3	-1	-1	-4	x	x
O=C(Nc1ccc(Br)cc1)c1cccn1-c1ncc(C(F)(F)F)cc1Cl	i	-5	11*	-3	-1	34	6	4
CCOc1ccc(C(=O)/C=C/c2cn(CN3CCN(C)CC3)c3ccccc23)cc1	-3	-3	11*	5	4	x	0	-1
CC1CN(C(=O)CN(C)S(=O)(=O)c2ccc3ccccc3c2)CC(C)O1 (stereo not drawn)	-22	12	1	2	8	-20	x	x
O=C1N/C(=N\S(=O)(=O)Cc2ccccc2)S/C1=C/c1cccc([N+](=O)[O-])c1	5	1	11*	2	6	-5	-2	6
Cc1ccc(C(=O)NC(C)c2ccccc2)o1 (stereo not drawn)	-18	0	11*	-5	-8	-4	-4	-2
Nc1cc2nsnc2cc1Br	-5	-32	11*	114*	-10	-14	49*	1
COc1ccc(Br)c(C(=O)N(C)CC(=O)Nc2ccc(N3CCOCC3)cc2)c1	11	7	-1	3	x	-6	x	x
O=C(ON=C1CCN(c2ccc([N+](=O)[O-])cc2)CC1)c1ccccc1	0	-1	9.7*	0	2	-16	-3	-1
CCOc1ccc(CCNC(=O)c2c(C)nn(-c3ccccc3)c2Cl)cc1OCC	5	0	0	-1	0	-1	x	x
O=c1n(Cc2ccccc2)c(O)c2n1Cc1ccccc1N=C2c1ccc(C(F)(F)F)cc1	x	-1	x	x	x	x	x	x
CCC(=O)Nc1cccc(-n2nnnc2SCC(=O)c2ccc(C)c(C)c2)c1	-8	3	13*	-3	-3	26	2	1
O=C(Nc1ccn(Cc2c(F)c(F)cc(F)c2F)n1)c1ccc(COc2ccc(Cl)cc2Cl)o1	-8	-4	9.8*	2	-11	51	1	2
COc1ccc(C(=O)ON=C2CCN(c3ccc([N+](=O)[O-])cc3)CC2)cc1	-9	2	4	1	-11	-3	x	x
O=[N+]([O-])c1cccc(-c2c(-c3ccccc3)ncc3ccc(F)cc23)c1	-6	-6	1	x	x	x	x	x
C[C@H]1CN([C@@H](C)CO)C(=O)c2cc(-c3ccccc3F)cnc2O[C@@H]1CN(C)C(=O)NC1CCCCC1	x	3	x	x	x	x	x	x
CN(CC(=O)Nc1ccc(N2CCOCC2)cc1)C(=O)CCc1cc(C(C)(C)C)c(O)c(C(C)(C)C)c1	3	-3	2	5	x	-1	x	x
COc1ccc(-c2cn(-c3ccc(Cl)cc3)c3[n+]2CCCCC3)cc1	-12	-10	19*	0	-26	58*	-2	-3
CC(C)NC(=O)c1ccccc1NC(=O)CCc1ccccc1	-32	-3	10*	0	-6	3	-2	-3
O=C(Nc1cccc2ncccc12)c1ccc(-c2ccc(Br)cc2)o1	-11	0	13*	-2	-7	21	-2	-2
COc1ccc2[nH]c3c(c2c1)CCN1C(=O)C(CC(=O)NC(C)(C)C)C[C@H](C(=O)N2CCCCC2)[C@@]31C (stereo partly drawn)	x	-2	x	x	x	x	x	x
COc1ccccc1CCNC(=O)C(=O)NCC1OCCCN1S(=O)(=O)c1ccc(F)cc1C (stereo not drawn)	3	0	0	-1	-7	13	x	x
COc1cc(C(C)=O)ccc1COc1ccc(C(=O)O)cc1OC	-5	6	11*	-2	-7	-7	-1	-1
COc1ccc(C)cc1-n1nnnc1SC(C)C(=O)NC1CCCC1 (stereo not drawn)	5	5	x	x	x	x	x	x
COc1ccccc1NC(=O)Nc1nc(CC(=O)Nc2ccc(F)c(F)c2)cs1	-13	-6	9.9*	-8	x	-5	3	2
SMILES	JMJD2C inh	H9c2 protect	PP5 inh	CTSL1 counter	pCIP destab	T cruzi repl	PP5 conf	PP1 counter 3x
CCN(CC)C(=O)C1=C(C)N(Cc2ccc(F)cc2)C(=O)C(CC(=O)NCc2ccco2)C1 (stereo not drawn)	x	-8	x	x	x	x	x	x
CC(OC(=O)CCN=C1NS(=O)(=O)c2ccccc21)C(=O)N(C)C1CCCCC1 (stereo not drawn)	5	0	0	-2	x	-7	x	x
Cc1nc2c(ncn2-c2ccccc2)c(=O)n1NC(=O)CN1CCCCC1	3	3	13*	5	-12	-4	-5	-4
Cn1ccnc1C(=O)c1ccc(Cl)c(S(=O)(=O)N2CCOCC2)c1	-9	4	10.0*	1	-9	1	-3	-3
CCOC(=O)N1CCN(C(=O)c2cccn3c(=O)c4cc(Cl)ccc4nc23)CC1	10	7	11*	0	6	10	-5	-5
COc1ccc(NC(=O)Cc2csc(NC(=O)Nc3ccccc3OC)n2)cc1	x	9	x	x	x	x	x	x
Cc1ccc(S(=O)(=O)N2CCN(S(=O)(=O)c3ccc(C)cc3)C2c2ccccc2)cc1	0	14	2	-1	-5	12	x	x
CC(NC(=O)c1ccc(Br)o1)c1ccccc1 (stereo not drawn)	0	0	-1	-11	3	-16	x	x
Nc1cccc2nsnc12	3	-9	1	-2	-4	0	x	x
Cc1nc2c(ncn2-c2ccccc2)c(=O)n1NC(=O)CN1CCN(C)CC1	-4	3	0	-1	0	2	x	x
Cc1ccc(NC(=S)Nc2nc(CC(=O)Nc3ccccc3)cs2)cc1	-6	-11	10*	1	-4	-26	-6	2
O=C(Nc1cccc2ncccc12)c1ccc([N+](=O)[O-])o1	3	-13	2	4	-24	-8	x	x
COc1ccc(C2N(S(=O)(=O)c3ccccc3)CCN2S(=O)(=O)c2ccc(C)cc2)cc1 (stereo not drawn)	-1	12	10*	-4	3	35	1	2
Cc1nn(Cc2c(F)c(F)c(F)c(F)c2F)c(C)c1NC(=O)c1ccc(COc2ccc(Cl)cc2Cl)o1	-10	-5	10*	17*	2	67*	3	2

Compound activity from PubChem BioAssay.
